Assay results published in ChEMBL document CHEMBL1145212, “Fluorinated diaryl sulfides as serotonin transporter ligands: synthesis, structure-activity relationship study, and in vivo evaluation of fluorine-18-labeled compounds as PET imaging agents” (J Med Chem, 2005).

Assays:
Conditions in all cases: tested as the 18F-labelled form
[1] = molecular target: Sodium-dependent serotonin transporter (Rattus norvegicus) (UniProt P31652); assay: Specific binding in rat hypothalamus at 120 min postinjection in vivo; format: functional, organism-based
Chain of Sodium-dependent serotonin transporter (Rattus norvegicus) (P31652 whole entry): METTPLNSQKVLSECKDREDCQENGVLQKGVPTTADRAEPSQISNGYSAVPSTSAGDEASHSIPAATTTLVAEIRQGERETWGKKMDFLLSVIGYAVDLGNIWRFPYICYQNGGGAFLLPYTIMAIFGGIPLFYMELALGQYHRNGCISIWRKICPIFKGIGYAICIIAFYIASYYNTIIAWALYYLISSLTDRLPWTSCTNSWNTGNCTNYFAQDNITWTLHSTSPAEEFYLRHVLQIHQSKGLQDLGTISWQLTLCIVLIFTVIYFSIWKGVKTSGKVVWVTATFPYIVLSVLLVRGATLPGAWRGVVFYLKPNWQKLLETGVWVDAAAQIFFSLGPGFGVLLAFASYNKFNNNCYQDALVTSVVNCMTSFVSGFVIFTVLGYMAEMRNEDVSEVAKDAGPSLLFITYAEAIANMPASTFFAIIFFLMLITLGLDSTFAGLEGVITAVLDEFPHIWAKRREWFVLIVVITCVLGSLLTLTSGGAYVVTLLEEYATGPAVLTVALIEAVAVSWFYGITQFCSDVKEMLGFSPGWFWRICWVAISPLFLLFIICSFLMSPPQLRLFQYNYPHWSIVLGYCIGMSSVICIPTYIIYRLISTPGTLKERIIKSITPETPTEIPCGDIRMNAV
Outline: (§1)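 Male Sprague-Dawley rats, n=3 per time point, received about 20 µCi of F-18 radioligand in saline iv by tail vein and were killed at 10–120 min. %ID/g was measured with decay and tail-residual correction. Hypothalamic specific binding = (%ID/g hypothalamus − %ID/g cerebellum)/%ID/g cerebellum; mean ± SD.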

[2] = molecular target: Sodium-dependent serotonin transporter (Rattus norvegicus) (UniProt P31652); assay: Specific binding of [18F]AFA in rat frontal cortex after nisoxetine treatment; n=3; format: functional, tissue-based
Outline: (§2)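 Rats, three per group, were pretreated iv with blocker at 2 mg/kg in saline, or with saline as control, 10–15 min before tail-vein F-18 radioligand (about 20 µCi). Killed at 60 min and regional %ID/g determined. Specific binding = (region activity − cerebellum activity)/cerebellum activity; mean ± SD.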

Rattus norvegicus [3] = species on record: Rattus norvegicus; assay: Regional uptake of [18F]AFA in thalamus of rat pretreated with compound nisoxetine; n=3; format: functional, organism-based
Outline: (§3)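 Male Sprague-Dawley rats, three per group, received blocker (2 mg/kg iv in saline) or saline only (controls) 10–15 min before about 20 µCi of tail-vein F-18 radioligand. Killed 60 min after tracer. Blood and brain regions weighed and gamma-counted. %ID/g was decay- and tail-corrected; mean ± SD.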

[4] = molecular target: Sodium-dependent serotonin transporter (Rattus norvegicus) (UniProt P31652); assay: Specific binding of [18F]-AFA in rat striatum after nisoxetine treatment; n=3; format: functional, tissue-based; outline: as §2
[5] = molecular target: Sodium-dependent serotonin transporter (Rattus norvegicus) (UniProt P31652); assay: Specific binding in rat hypothalamus at 60 min postinjection in vivo; format: functional, organism-based; outline: as §1
Rattus norvegicus [6] = species on record: Rattus norvegicus; assay: Regional uptake of [18F]-AFA in blood of rat pretreated with compound GBR-12935; n=3; format: functional, organism-based; outline: as §3
Rattus norvegicus [7] = species on record: Rattus norvegicus; assay: Regional uptake of [18F]-AFA in hypothalamus of rat pretreated with compound nisoxetine; n=3; format: functional, organism-based; outline: as §3
[8] = molecular target: Sodium-dependent serotonin transporter (Rattus norvegicus) (UniProt P31652); assay: Specific binding of [18F]AFA in rat hippocampus after GBR-12935 treatment; n=3; format: functional, tissue-based; outline: as §2
Rattus norvegicus [9] = species on record: Rattus norvegicus; assay: Regional uptake of [18F]AFA in frontal cortex of rat pretreated with compound GBR-12935; n=3; format: functional, organism-based; outline: as §3
Rattus norvegicus [10] = species on record: Rattus norvegicus; assay: Regional uptake of [18F]AFA in hypothalamus of rat pretreated with compound GBR-12935; n=3; format: functional, organism-based; outline: as §3
Rattus norvegicus [11] = species on record: Rattus norvegicus; assay: Regional uptake of [18F]AFA in cerebellum of rat pretreated with compound nisoxetine; n=3; format: functional, organism-based; outline: as §3
Rattus norvegicus [12] = species on record: Rattus norvegicus; assay: Regional uptake of [18F]AFA in cerebellum of rat pretreated with compound citalopram; n=3; format: functional, organism-based; outline: as §3
[13] = molecular target: Sodium-dependent serotonin transporter (Rattus norvegicus) (UniProt P31652); assay: Specific binding in rat hypothalamus at 90 min postinjection in vivo; format: functional, organism-based; outline: as §1
[14] = molecular target: Sodium-dependent serotonin transporter (Rattus norvegicus) (UniProt P31652); assay: Specific binding of [18F]AFA in rat thalamus after GBR-12935 treatment; n=3; format: functional, tissue-based; outline: as §2
[15] = molecular target: Sodium-dependent serotonin transporter (Rattus norvegicus) (UniProt P31652); assay: Specific binding of [18F]AFA in rat frontal cortex after GBR-12935 treatment; n=3; format: functional, tissue-based; outline: as §2
Rattus norvegicus [16] = species on record: Rattus norvegicus; assay: Regional uptake of [18F]AFA in hippocampus of rat pretreated with compound nisoxetine; n=3; format: functional, organism-based; outline: as §3
Rattus norvegicus [17] = species on record: Rattus norvegicus; assay: Regional uptake of [18F]AFA in blood of rat pretreated with compound 7d; n=3; format: functional, organism-based
[18] = molecular target: Sodium-dependent serotonin transporter (Rattus norvegicus) (UniProt P31652); assay: Specific binding of [18F]AFA in rat hippocampus after nisoxetine treatment; n=3; format: functional, tissue-based; outline: as §2
Rattus norvegicus [19] = species on record: Rattus norvegicus; assay: Regional uptake of [18F]-AFA in blood of rat pretreated with compound citalopram; n=3; format: functional, organism-based; outline: as §3
Rattus norvegicus [20] = species on record: Rattus norvegicus; assay: Regional uptake of [18F]AFA in striatum of rat pretreated with compound citalopram; n=3; format: functional, organism-based; outline: as §3
Rattus norvegicus [21] = species on record: Rattus norvegicus; assay: Regional uptake of [18F]-AFA in striatum of rat pretreated with compound GBR-12935; n=3; format: functional, organism-based; outline: as §3
[22] = molecular target: Sodium-dependent serotonin transporter (Rattus norvegicus) (UniProt P31652); assay: Specific binding of [18F]AFA in rat hypothalamus after citalopram treatment; n=3; format: functional, tissue-based; outline: as §2
[23] = molecular target: Sodium-dependent serotonin transporter (Rattus norvegicus) (UniProt P31652); assay: Specific binding of [18F]-AFA in rat striatum after citalopram treatment; n=3; format: functional, tissue-based; outline: as §2
[24] = molecular target: Sodium-dependent serotonin transporter (Rattus norvegicus) (UniProt P31652); assay: Specific binding of [18F]AFA in rat thalamus after nisoxetine treatment; n=3; format: functional, tissue-based; outline: as §2
Rattus norvegicus [25] = species on record: Rattus norvegicus; assay: Regional uptake of [18F]AFA in thalamus of rat pretreated with compound GBR-12935; n=3; format: functional, organism-based; outline: as §3

CN(C)Cc1ccccc1Sc1ccc(CF)cc1N
Specific binding (dimensionless ratio) [1]: 8.37 | Specific binding [2]: 4.02 %ID/g | Uptake (Rattus norvegicus [3]): 0.65 %ID/g | Specific binding [4]: 3.59 %ID/g | Specific binding [5]: 4.56 %ID/g | Uptake (Rattus norvegicus [6]): 0.11 %ID/g | Uptake (Rattus norvegicus [7]): 0.73 %ID/g | Specific binding [8]: 3.51 %ID/g | Uptake (Rattus norvegicus [9]): 0.76 %ID/g | Uptake (Rattus norvegicus [10]): 0.87 %ID/g | Uptake (Rattus norvegicus [11]): 0.13 %ID/g | Uptake (Rattus norvegicus [12]): 0.08 %ID/g | Specific binding (dimensionless ratio) [13]: 5.81 | Specific binding [14]: 4.38 %ID/g | Specific binding [15]: 3.83 %ID/g | Uptake (Rattus norvegicus [16]): 0.47 %ID/g | Uptake (Rattus norvegicus [17]): 0.11 %ID/g | Specific binding [18]: 2.72 %ID/g | Uptake (Rattus norvegicus [19]): 0.12 %ID/g | Uptake (Rattus norvegicus [20]): 0.12 %ID/g | Uptake (Rattus norvegicus [21]): 0.7 %ID/g | Specific binding [22]: 1.37 %ID/g | Specific binding [23]: 0.52 %ID/g | Specific binding [24]: 4.71 %ID/g | Uptake (Rattus norvegicus [25]): 0.74 %ID/g
